# High-throughput results: PubChem BioAssay, several laboratories
# JMJD2C inh: human JMJD2C demethylase inhibition | GST-JMJD2C(1-420) H3K9me3 demethylation, DELFIA europium | inhibition, % at 2.35 µM | hit rate 0.069% among 330,000 | AID 2099;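 active = more than half of a compound's replicate wells show inhibition beyond 50%, single wells judged on their own value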;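 also: signal counts dimethyl H3K9 product captured on neutravidin plate; 0% = median of DMSO wells and 100% = 0.3 times that DMSO median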
# pCIP destab: lowers stability of the mouse p/CIP coactivator protein; hit rate 0.01% among 290,000; Q05BA5; decrease of EGFP signal, % at 10 µM; AID 1984; F442A p/CIP-EGFP cells, EGFP fluorescence, 16 h;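 active = EGFP signal decrease of at least 30% at 10 µM or well 3 SD below plate mean, unless failing retest; inactive = the rest, including hits failing retest or dose response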
# VLA-4 inh: inhibition in a human VLA-4 binding assay; VLA-4 expressing cells, ligand binding flow cytometry; P13612; hit rate 0.2% among 330,000; inhibition, % (about 7 µM as worked out from the volumes in the protocol); in the data active = inhibition above about 50%
# Arr AP2 block: blocks beta-arrestin peptide binding to AP2 adaptin; FITC-arrestin peptide / GST-AP2 beads, flow cytometry; AP2 beta2 appendage carries R879A mutation; inhibition, % at 10 µM; hit rate 0.31% among 340,000; AID 504490;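 active = inhibition above a set limit, near 3 SD of compounds lacking own fluorescence, cut at about 54% in these data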;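 also: plate controls were DMSO wells for no effect and 5 µM unlabelled arrestin peptide for full effect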
#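 System: GST-tagged AP2 beta2-adaptin appendage (R879A) on 4 µm glutathione beads / Reagent: FITC-arrestin peptide, 50 nM / Detection: HyperCyt-sampled flow cytometry, FL1 channel, ex 488/em 535 nm / Timing: 12 min plus 1 h, RT / Buffer or medium: PBS plus Tween 20 (0.05%) and BSA (0.1%)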
# Arr AP2 CP1: inhibitors of human beta-arrestin and AP2 interaction; shares compounds with Arr AP2 block; GST-AP2 beads, FITC arrestin peptide binding, flow cytometry; GST-fused beta2-adaptin appendage, R879A mutant; inhibition, % at 10 µM; hit rate 2% among 1,300;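 active = inhibition above a set limit, roughly 3 SD of non-fluorescent compound noise, cut at about 38% in these data; inactive = inhibition at or below that limit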;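 also: loss of bead fluorescence from 50 nM FITC arrestin peptide bound to appendage; 0% = negative control wells and 100% = excess unlabelled arrestin peptide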
# GST GSH counter: disrupts GST binding to glutathione beads, arrestin-AP2 artifact. hit rate 2% among 1,300. inhibition, % at 10 µM. shares compounds with Arr AP2 block. GST-fluorescein binding to GSH beads, fluorescence, counter-screen;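 active = inhibition above 50%, about 3 SD of the inhibition seen with non-fluorescent compounds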;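 also: fluorescein maleimide labelled GST captured on 4 micron glutathione beads; higher means more loss of bead fluorescence from quenching or blocked binding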
# Active calls of the source: *; · = no result given. Shown are actives, neighbours in structure and some others; about 0.57% of the full set was active somewhere.
SMILES,JMJD2C inh,pCIP destab,VLA-4 inh,Arr AP2 block,Arr AP2 CP1,GST GSH counter
Cc1cccc(-n2c(C)cc(/C=C3/C(=N)N4C(c5ccccc5)=CSC4=NC3=O)c2C)c1,-6,3,-14,55*,-8,1
Nn1c(COc2cccc(Br)c2)nnc1SCC(=O)N1CCc2ccccc2C1,13,3,18,-1,·,·
Cc1cc2nc(-c3ccc(NC(=O)C(C)C)cc3)oc2cc1C,2,-12,22,60*,-10,0
CCOC(=O)C1CCN(c2cc3c(cc2NC(=O)c2ccccc2Cl)n(C)c(=O)n3C)CC1,-2,-9,-2,-6,-4,1
O=C(Nc1ccc2nc(-c3ccco3)c(-c3ccco3)nc2c1)NC1CC1,45,3,·,58*,30,27
COc1ccc(OC)c(NC(=O)c2cc3c(Cl)nc4ccccc4c3s2)c1,-2,-2,-2,104*,-7,-11
O=C(C[C@H]1C[C@H](C(=O)N2CCCCC2)[C@@]2(CCc3ccccc3)c3[nH]c4cc(-c5ccco5)ccc4c3CCN2C1=O)NCc1ccco1,·,·,·,1,·,·
CCOC(=O)C1=C(COC(=O)COc2ccccc2OCC)NC(=O)NC1C (stereo not drawn),-1,·,-10,-4,-1,-11
CCC(C)NC(=O)c1ccc2c(c1)N(Cc1ccccc1)C(=O)CS2 (stereo not drawn),-14,2,10,56*,-2,-5
COC1c2ccccc2C(=O)N1Cc1ccc(F)cc1 (stereo not drawn),0,1,-2,61*,8,-10
Cc1cccc(-n2c(-c3ccco3)nc3nc4ccccc4nc32)c1,4,0,-6,·,·,·
O=C1C(Cl)=C(N2CCCCCC2)C(=O)N1c1ccc(Cl)cc1,4,-14,15,11,·,·
COc1cc(C2C(=O)c3ccccc3C2=O)ccc1O,-10,-14,0,7,·,·
CCOC(=O)C(CC(=O)O)N1CCCCC1 (stereo not drawn),10,-10,8,-2,·,·
O=C(CN1C(=O)COc2ccccc21)NCCCN1CCCC1,29,-8,31,64*,-2,-7
COc1ccccc1CC(=O)Nc1cc2oc3ccccc3c2cc1OC,-2,-11,-2,54*,-3,-24
COc1ccc(-c2nc(CN3CCN(C(=O)c4ccco4)CC3)c(C)o2)c(OC)c1C,-6,8,7,54*,-8,-2
Cc1ccc(-c2c(C(=O)N/N=C/c3cccs3)nnn2-c2nonc2N)cc1,18,-1,11,28,·,·
O=[N+]([O-])c1ccc(NC(=S)N2CCN(S(=O)(=O)c3ccccc3)CC2)cc1,6,-8,-6,71*,-14,-9
COc1ccc(-c2cc(C(=O)N(C)CCc3ccc(OC)c(OC)c3)c3ccccc3n2)cc1,-14,-16,28,4,·,·
CCN(CC)c1ccc(/C=N/NC(=O)Cc2cccs2)c(O)c1,8,-23,11,61*,2,-4
CCNc1nc(OC)nc(SCC(N)=O)n1,-15,0,0,-3,·,·
NNC(=O)c1cc(O)c(O)c(O)c1,26,-4,12,11,23,7
CC(C)C(C(=O)Nc1ccc2c(c1)OCCO2)N1C(=O)c2ccccc2C1=O (stereo not drawn),-27,3,0,1,·,·
COc1ccc(OC)c(NC(=O)C2CC(=O)n3ncnc3N2)c1 (stereo not drawn),-4,-6,-8,31,·,·
SMILES,JMJD2C inh,pCIP destab,VLA-4 inh,Arr AP2 block,Arr AP2 CP1,GST GSH counter
COc1cccc(-c2cc(=O)c3cc(NC(=O)c4ccccc4)ccc3[nH]2)c1,5,-6,-4,8,·,·
Cc1nc2scc(C)n2c(=O)c1S(=O)(=O)Nc1ccc(F)cc1,-7,16,-8,29,·,·
Cc1ccnn1CCC(=O)N1CCCC(Nc2ccc(F)c(F)c2)C1 (stereo not drawn),8,-7,0,67*,6,-2
COc1ccc(CCNC(=O)Cn2nnc(-c3ccc(N(C)C)cc3)n2)cc1OC,-3,-13,0,23,·,·
Cc1c(C(=O)Nc2ccc(C(=O)O)cc2)cnn1C,3,-1,11,58*,-6,-1
CCc1ccc(C(CNC(=O)c2ccc3c(=O)n(-c4ccccc4F)c(=S)[nH]c3c2)N(C)C)cc1 (stereo not drawn),-6,-11,-4,58*,-15,0
COc1cc(NC(=O)Cc2ccccc2)c(C(=O)O)cc1OC,6,-4,1,6,·,·
CC1=C(c2ccccc2)[N+](=O)C2(CCCCC2)N1[O-],2,12,11,-5,·,·
CCOC(=O)c1ccccc1NC(=O)c1nc2nccc(C)n2n1,-15,6,15,98*,-16,1
CCOC(=O)C1CCN(C(=O)c2ccccc2NC(=O)c2ccc(Cl)cc2)CC1,-3,-2,22,34,·,·
Cc1sc2ncnc(NCc3ccco3)c2c1C,13,-12,-1,85*,-6,-1
CN(C)S(=O)(=O)c1ccc(NC(=O)C2CCCN(C(=O)c3ccc(Cl)cc3)C2)cc1 (stereo not drawn),3,-11,0,56*,-2,-5
O=c1[nH]c(/C=C\c2ccc(O)c(O)c2)nc(O)c1[N+](=O)[O-],-40,-2,-6,8,·,·
CCC1Oc2ccc(C)cc2N(CC(=O)NCCCN2CCCC2)C1=O (stereo not drawn),5,11,2,17,·,·
Clc1ccc(OCc2nnnn2-c2ccccc2)cc1,1,-4,·,73*,5,-5
CCCn1c(=O)c(C(=O)NCCc2ccc(OC)cc2)c(O)c2ccccc21,-28,-15,-2,55*,0,-10
O=C(Cc1cccs1)Nc1ccc(F)cc1F,-4,3,-8,0,·,·
COc1ccc(S(=O)(=O)N2CCCCCC2)cc1C(=O)NCCc1ccccc1,6,·,2,61*,19,-3
COC(=O)c1cccc(Cn2c(Cl)c(/C=N/NC(=O)c3ccccc3Cl)sc2=O)c1,0,2,7,7,·,·
CCOC(=O)C1CCN(c2cc3c(cc2NC(=O)c2ccccc2F)n(C)c(=O)n3C)CC1,5,9,0,34,-10,6
Cc1ccc(S(=O)(=O)CCC(=O)NCc2ccc(Cl)cc2)cc1,3,-2,15,-8,·,·
O=C(CSc1nc2c([nH]c3ccccc32)c(=O)n1-c1ccc(F)cc1)NCc1ccco1,-23,-12,-3,101*,-1,39
